# An excerpt weighted towards active compounds, which were near 3.4% of everything screened.
# TAAR1 antag = antagonists of human TAAR1 | Q96RJ0 | CHO RD-HGA16 TAAR1, Fluo-8 calcium fluorescence, antagonist | inhibition, % at 3 µM | hit rate 1.5% among 360,000;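 active = inhibition above a per-plate cutoff, the mean inhibition of test compounds on that plate plus 3 SD, cut at about 49% in these data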;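 note: 0% = DMSO plus EC80 beta-PEA response and 100% = DMSO alone without agonist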
#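 Test system – hTAAR1-expressing CHO RD-HGA16 cells, Gα16-coupled · Reagent – β-PEA at EC80 concentration, post-compound challenge · Compound dosing – 3 µM, single point · Timing – 140 s kinetic read after compound, 140 s after agonist · Detection – Fluo-8 intracellular calcium dye fluorescence, real-time kinetic reads · Control set – DMSO and EC80 PEA controls · Repeats – n of 1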
# TRPML3 ag = activates the human TRPML3 channel | Q8TDD5 | HEK293 TRPML3-YFP, Fluo-8 calcium fluorescence; 100% = the carbachol control signal | activation, % at 3 µM | hit rate 0.29% among 220,000 | AID 1448;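 active = activation above its plate's cutoff, the mean activation of the plate's test wells plus 3 SD, cut at about 12% in these data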;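 note: 0% = DMSO only wells and 100% = carbachol wells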
#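 Test system: HEK293 cells stably carrying human TRPML3-YFP; Doses: single dose, 3 µM final nominal compound, 0.3% DMSO final; Schedule: dye loading 1 h 37 °C then 30 min ambient, 125 s read; Technique: Fluo-8 calcium fluorescence; Benchmarks: high control carbachol 87 µM, low control DMSO.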
# TAAR1 ag = agonists of human TAAR1; hit rate 0.99% among 360,000; AID 624467; activation, % at 3 µM; CHO RD-HGA16 TAAR1, Fluo-8 calcium fluorescence; vehicle wells 0%, saturating PEA agonist 100%; Q96RJ0;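 active = activation above the mean activation of all test compounds in the run plus 3 SD, cut at about 38% in these data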
#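 Assay system – CHO-derived RD-HGA16 cells with stable Gα16 and human TAAR1 · Compound dosing – one-point dosing at 3 µM (nominal) · Incubation – 17-24 h seeding, 75 min 37 °C dye, 30 min RT · Measured by – kinetic Fluo-8 calcium fluorescence · Control set – DMSO vehicle as 0%, PEA at EC100 as 100% · Repeats – single well for each compound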
# LANA-H2A inh = blocks KSHV LANA binding to histone H2A/H2B; cell-free LANA-H2A/H2B peptide, fluorescence polarization; hit rate 0.6% among 320,000; Q9QR71; AID 2629; inhibition, % (test concentration not listed); in the data active = inhibition mostly above about 10%, no sharp cut-off; inactive = mostly below about 6.7%
# zfTRPN1 agonist = activates the zebrafish TRPN1 channel; HEK293 zebrafish TRPN1-YFP, Fluo-8 calcium fluorescence; 100% = response to 87 µM carbachol; activation, % at 3 µM; hit rate 0.18% among 220,000; AID 1424;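 active = activation above its plate's cutoff, the mean activation of test wells on that plate plus 3 SD, cut at about 19% in these data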;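 note: 0% = DMSO alone and 100% = 87 µM carbachol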
#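 Material – zebrafish TRPN1-YFP in HEK293 cells · Doses – 3 µM single point · Schedule – dye 1 h 37 °C plus 30 min RT · Signal – Fluo-8 calcium fluorescence, excitation 470-495 nm, emission 515-575 nm · Read-out – % activation versus carbachol response · Control set – carbachol high, DMSO low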
# GPR7 antag = antagonists of human GPR7 (neuropeptides B/W receptor 1); P48145; hit rate 1.1% among 290,000; GPR7-expressing cells, fluorescence antagonist assay; inhibition, % at 4.4 µM; in the data active = inhibition above about 16%, passing the limit was not always enough;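 note: cells stimulated with the agonist NPW; 0% = agonist with vehicle and 100% = vehicle without agonist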
# Starred values were filed as active, the others as inactive; x = no result given; + = active, no number; ! = not active in a repeat.
SMILES,TAAR1 antag,TRPML3 ag,TAAR1 ag,LANA-H2A inh,zfTRPN1 agonist,GPR7 antag
CC(C)C[C@H]1CN(CCCC[C@H]2CNC(=O)C(=O)N2CC2CCCCC2)C(=O)C(=O)N1CCc1ccccc1,-23,x,1,x,x,x
CCCCc1c(-c2ccccc2OC)ncn1Cc1ccc(-c2ccccc2)cc1,18,x,8,x,x,x
O=C(NCCNC(=O)c1ccc(-c2cc(Cl)ccc2Cl)o1)c1cnccn1,45,x,43*,x,x,x
COc1cc(CNCC(C)C)cc(Br)c1OCC(=O)Nc1ccccc1,5,1,17,-2,-1,18*
C=C(C)C(=O)Oc1ccc(N2C(=O)[C@@H]3C4C=CC(C4)[C@@H]3C2=O)cc1,-7,x,7,0,x,22
CSc1nc(N)nc2c1ncn2CC(=O)N1CCN(c2ccccn2)CC1,2,x,1,1,x,x
N#CC1=C(N)NC(SCc2ccc(Cl)cc2)=C(C#N)C12CCCCC2,62*,1,22,2,13,7
N#Cc1ccccc1NCc1ccccc1,-29,-1,-5,15*,-1,-12
COc1ccc(-c2ncncc2-c2csc(C)n2)c(O)c1,-23,1,2,-1,-1,17*
CCCNC(=O)C1CCN(S(=O)(=O)c2ccc3[nH]c(=O)ccc3c2)CC1,-10,x,1,20*,x,-16
CC(=O)c1ccc(N2CCN(C(=S)Nc3ccc(Oc4ccccc4)cc3)CC2)cc1,44,5,5,-3,6,24*
Cc1ccn2cc(-c3cccc(S(=O)(=O)N4CCCC4)c3)nc2c1,-9,x,-1,-2,x,-7
O=C(Nc1ccccc1Oc1ccsc1C(=O)O)c1ccccc1F,-24,x,2,98*,x,-12
Cc1cccc(NC(=O)CN2C(=O)S/C(=C\c3ccc(O)c([N+](=O)[O-])c3)C2=O)c1,-27,-1,3,1,-1,2
Cc1ccc(/C(N)=N/OC(=O)CN(C)S(=O)(=O)c2ccc(C)cc2)cc1,7,x,0,-2,x,-9
NC(Cc1ccc(F)cc1)c1csc(Nc2ccc(C(=O)c3ccccc3)cc2)n1 (stereo not given),53*,x,52*,x,x,x
CCCCCCCCN1C(=O)[C@@H](CC(=O)NCCC(C)C)C[C@@]2(C(=O)OC)C1=C[C@H](C(C)(C)C)O[C@@H]2C,-17,x,-1,x,x,x
Cn1nc(C(=O)NCc2ccc(F)cc2)c2c1-c1ccccc1S(=O)(=O)C2,13,x,2,3,x,-13
COCc1nnc(NS(=O)(=O)c2ccc(OC)cc2)s1,8,x,0,x,x,x
C=CC[C@H]1CC(C)=C[C@H](CC=C)N1C(=O)c1cc(COc2ccccc2SC)on1,53*,x,1,-3,x,-14
COc1ccccc1N1CCN(CC(O)COc2cccc3ccccc23)CC1 (stereo not given),7,0,9,24*!,-1,-2
O=C(Nc1ccc(Oc2c(F)c(F)c(F)c(F)c2F)cc1)OC1CCN2Cc3ccccc3N=C12 (stereo not given),x,1,x,15*,2,-6
COC1C(O)CCC2(CO2)C1C1(C)OC1CC=C(C)C (stereo not given),-33,x,1,x,x,x
COCCNC(=O)C(c1ccc(C)o1)N(Cc1ccc(OC)cc1)C(=O)Cn1nnc2ccccc21 (stereo not given),31,0,41*,3,3,3
O=C(N[C@@H](Cc1ccccc1)C(=O)OCc1ccccc1)c1nc[nH]c1C(=O)N1CCN(c2ccccc2)CC1,52*,x,12,-5,x,x
SMILES,TAAR1 antag,TRPML3 ag,TAAR1 ag,LANA-H2A inh,zfTRPN1 agonist,GPR7 antag
COC(=O)c1[nH]c2ccccc2c1NC(=O)CN1CCCCCC1,18,1,5,1,1,-12
CSc1ccc(S(=O)(=O)N(C)Cc2ccccc2)cc1,28,0,9,-1,-3,-7
N#Cc1cc2c([nH]c1=O)CCCC2,-17,1,1,9.1*,2,-10
CC(=O)c1ccccc1OCCOc1ccccc1C(C)=O,0,x,3,-8,x,-7
Cc1ccc(S(=O)(=O)N2CCCN(C(C)c3nc4ccccc4c(=O)[nH]3)CC2)cc1 (stereo not given),12,x,-1,-3,x,x
Cc1cccc(-c2nnc(-c3cccc(NC(=O)Cc4cccs4)c3)o2)c1,74*,0,11,-2,0,-11
COc1ccccc1C1(O)CCN(CC(=O)Nc2nc(-c3ccccc3)cs2)CC1,53*,1,6,5,3,6
COc1ccc(-c2cc(C(=O)NNC(=S)NC(=O)c3c(-c4ccccc4)noc3C)[nH]n2)cc1,-21,0,3,-1,-2,-21
COc1ccc(OC)c2c1C(=O)C(Cl)=C(Cl)C2=O,71*,0,12,-5,0,-1
COc1ccc(S(=O)(=O)NN(C)C)cc1N(C)S(=O)(=O)c1ccc(Cl)cc1,5,0,2,-2,1,-5
COc1cc(C(=O)OCCCc2cc3ccccc3c(=O)o2)cc(OC)c1OC,3,x,4,3,x,x
Cc1cc2c3c(c1)C1(SCC(=O)N1c1ccc(F)cc1)C(=O)N3C(C)(C)CC2C (stereo not given),9,1,48*,3,0,3
Cc1ccoc1C(=O)NCCNc1ccc(Cl)cc1[N+](=O)[O-],-1,-2,-3,-1,-4,-3
CCCCC(=O)Nc1ccc(NC(=O)c2ccc([N+](=O)[O-])cc2)cc1OC,1,0,37,-3,2,-12
CNS(=O)(=O)c1ccc(NC(=O)C2c3ccccc3Oc3ccccc32)cc1,0,2,12,5,4,0
CCCOc1ccc(-c2c(C(=O)N/N=C/c3ccccc3)nnn2-c2nonc2N)cc1,-46,0,0,4,0,-9
C#CCN(C(=O)c1ccc(OC2CCN(Cc3ccccn3)CC2)cc1)C1CCCCC1,-33,x,12,0,x,4
COc1ccccc1CNC(=O)N1CCN(c2ccccc2C)CC1,-20,x,3,9,x,15
CC(=O)c1ccc(NS(=O)(=O)c2c(C)cc(C)cc2C)cc1,7,0,5,19*,-1,-9
O=S(=O)(NCc1ccccc1)c1ccc(NC(=S)NCc2ccco2)cc1,53*,x,41*,2,x,-3
CC(C)(C)NC(=O)C(c1ccncc1)n1c(-c2ccc(C(F)(F)F)cc2)nc2ccccc21 (stereo not given),20,x,3,x,x,x
COC(=O)[C@H](Cc1c[nH]c2ccccc12)NC(=O)NCc1ccc(OC)cc1,-5,x,11,5,x,-1
CCOC(=O)C1CCCN(C(=O)c2cncc(Br)c2)CC1 (stereo not given),0,x,1,x,x,x
COc1ccc(C(=O)N2CCC(c3ccccc3)CC2)c(OC)c1OC,-27,1,7,1,2,20*
O=[N+]([O-])c1ccc(-c2nc(-c3cccs3)c(-c3cccs3)[nH]2)cc1,61*,1,20,2,3,0
COc1cc(CNCCc2ccccc2)cc(Cl)c1OCc1ccccc1,39,0,40*,-2,-1,9
COC(=O)C1=C(C)N(Cc2ccc(C(F)(F)F)cc2)C(=NCc2ccc(C(F)(F)F)cc2)NC1c1cccc(F)c1 (stereo not given),25,x,18,x,x,x
COc1ccc(C)cc1S(=O)(=O)n1cnc2ccccc21,-34,x,0,-3,x,-7

# Screens from PubChem BioAssay.
